# Experimental data: ChEMBL document CHEMBL1151684, “Synthesis and antitumoral activity of novel 3-(2-substituted-1,3,4-oxadiazol-5-yl) and 3-(5-substituted-1,2,4-triazol-3-yl) beta-carboline derivatives” (2008)
# Tested on: not listed separately
# Experiment: Growth inhibition of human PCO3 cells after 48 hrs by sulforhodamine B assay
# Format: functional
# Conditions: PCO3, 48 h
# How it was run: (§1)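 Sulforhodamine B colorimetric assay following the NCI standard protocol, with doxorubicin as positive control. Each compound was tested at four concentrations in 10-fold dilutions (0.25 to 250). GI50, the concentration giving 50% growth reduction versus untreated control cells, was derived from dose–response curves.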
SMILES,GI50,TGI,LC50 (concentration killing 50% of cells)
CN(C)c1ccc(-c2nc(-c3n[nH]c(=S)n3N)cc3c2[nH]c2ccccc23)cc1,> 100 µM,> 100 µM,
Oc1ccc(-c2nc(-c3n[nH]c(=S)[nH]3)cc3c2[nH]c2ccccc23)cc1,0.5 µM,40.7 µM,> 100 µM
CN(C)c1ccc(-c2nc(-c3n[nH]c(=S)[nH]3)cc3c2[nH]c2ccccc23)cc1,1.37 µM,6.68 µM,> 100 µM
Nn1c(-c2cc3c([nH]c4ccccc43)c(-c3ccc(O)cc3)n2)n[nH]c1=S,25.5 µM,> 100 µM,
Nn1c(-c2cc3c([nH]c4ccccc43)c(-c3ccccc3Cl)n2)n[nH]c1=S,24.7 µM,> 100 µM,
CSc1nnc(-c2cc3c([nH]c4ccccc43)c(-c3ccccc3Cl)n2)n1N,22.2 µM,> 100 µM,
Nn1c(-c2cc3c([nH]c4ccccc43)c(-c3ccccc3)n2)n[nH]c1=S,10.9 µM,30.6 µM,> 100 µM
CSc1nnc(-c2cc3c([nH]c4ccccc43)c(-c3ccccc3)n2)n1N,> 100 µM,,

# Tested on: 786-0
# Experiment: Growth inhibition of human 786-0 cells after 48 hrs by sulforhodamine B assay
# Format: functional
# Conditions: 786-0, 48 h
# How it was run: as §1
SMILES,GI50,TGI
CN(C)c1ccc(-c2nc(-c3n[nH]c(=S)n3N)cc3c2[nH]c2ccccc23)cc1,0.97 µM,80 µM
Oc1ccc(-c2nc(-c3n[nH]c(=S)[nH]3)cc3c2[nH]c2ccccc23)cc1,0.17 µM,23.8 µM
CN(C)c1ccc(-c2nc(-c3n[nH]c(=S)[nH]3)cc3c2[nH]c2ccccc23)cc1,0.04 µM,1.24 µM
Nn1c(-c2cc3c([nH]c4ccccc43)c(-c3ccc(O)cc3)n2)n[nH]c1=S,0.26 µM,94.1 µM
Nn1c(-c2cc3c([nH]c4ccccc43)c(-c3ccccc3Cl)n2)n[nH]c1=S,39.5 µM,
CSc1nnc(-c2cc3c([nH]c4ccccc43)c(-c3ccccc3Cl)n2)n1N,16.8 µM,93.5 µM
Nn1c(-c2cc3c([nH]c4ccccc43)c(-c3ccccc3)n2)n[nH]c1=S,10.9 µM,49.4 µM
CSc1nnc(-c2cc3c([nH]c4ccccc43)c(-c3ccccc3)n2)n1N,> 100 µM,

# Same assay, conditions: 786-0, 48 h, read-out: LC50 (the source's name)
row,SMILES,CC50
1,CN(C)c1ccc(-c2nc(-c3n[nH]c(=S)n3N)cc3c2[nH]c2ccccc23)cc1,> 100 µM
2,Oc1ccc(-c2nc(-c3n[nH]c(=S)[nH]3)cc3c2[nH]c2ccccc23)cc1,> 100 µM
3,CN(C)c1ccc(-c2nc(-c3n[nH]c(=S)[nH]3)cc3c2[nH]c2ccccc23)cc1,37.3 µM
4,Nn1c(-c2cc3c([nH]c4ccccc43)c(-c3ccc(O)cc3)n2)n[nH]c1=S,> 100 µM
5,Nn1c(-c2cc3c([nH]c4ccccc43)c(-c3ccccc3Cl)n2)n[nH]c1=S,> 100 µM
6,CSc1nnc(-c2cc3c([nH]c4ccccc43)c(-c3ccccc3Cl)n2)n1N,> 100 µM
7,Nn1c(-c2cc3c([nH]c4ccccc43)c(-c3ccccc3)n2)n[nH]c1=S,> 100 µM

# Tested on: MCF7
# Experiment: Growth inhibition of human MCF7 cells after 48 hrs by sulforhodamine B assay
# Format: functional
# Conditions: MCF7, 48 h
# How it was run: as §1
SMILES,GI50,TGI,LC50 (concentration killing 50% of cells)
CN(C)c1ccc(-c2nc(-c3n[nH]c(=S)n3N)cc3c2[nH]c2ccccc23)cc1,> 100 µM,> 100 µM,
Oc1ccc(-c2nc(-c3n[nH]c(=S)[nH]3)cc3c2[nH]c2ccccc23)cc1,19.8 µM,> 100 µM,
CN(C)c1ccc(-c2nc(-c3n[nH]c(=S)[nH]3)cc3c2[nH]c2ccccc23)cc1,8.63 µM,37 µM,> 100 µM
Nn1c(-c2cc3c([nH]c4ccccc43)c(-c3ccc(O)cc3)n2)n[nH]c1=S,61.2 µM,> 100 µM,
Nn1c(-c2cc3c([nH]c4ccccc43)c(-c3ccccc3Cl)n2)n[nH]c1=S,70.1 µM,> 100 µM,
CSc1nnc(-c2cc3c([nH]c4ccccc43)c(-c3ccccc3Cl)n2)n1N,20.1 µM,> 100 µM,
Nn1c(-c2cc3c([nH]c4ccccc43)c(-c3ccccc3)n2)n[nH]c1=S,15 µM,32.5 µM,> 100 µM
CSc1nnc(-c2cc3c([nH]c4ccccc43)c(-c3ccccc3)n2)n1N,> 100 µM,,

# Tested on: OVCAR
# Experiment: Growth inhibition of human OVCAR cells after 48 hrs by sulforhodamine B assay
# Format: functional
# Conditions: not given
# How it was run: as §1
SMILES,GI50,TGI,"LC50 (concentration killing 50% of the cells, NCI protocol)"
CN(C)c1ccc(-c2nc(-c3n[nH]c(=S)n3N)cc3c2[nH]c2ccccc23)cc1,> 100 µM,> 100 µM,
Oc1ccc(-c2nc(-c3n[nH]c(=S)[nH]3)cc3c2[nH]c2ccccc23)cc1,6.41 µM,> 100 µM,
CN(C)c1ccc(-c2nc(-c3n[nH]c(=S)[nH]3)cc3c2[nH]c2ccccc23)cc1,1.09 µM,7.28 µM,47.9 µM
Nn1c(-c2cc3c([nH]c4ccccc43)c(-c3ccc(O)cc3)n2)n[nH]c1=S,27.5 µM,98.4 µM,> 100 µM
Nn1c(-c2cc3c([nH]c4ccccc43)c(-c3ccccc3Cl)n2)n[nH]c1=S,6.8 µM,49.9 µM,> 100 µM
CSc1nnc(-c2cc3c([nH]c4ccccc43)c(-c3ccccc3Cl)n2)n1N,11.2 µM,38.4 µM,> 100 µM
Nn1c(-c2cc3c([nH]c4ccccc43)c(-c3ccccc3)n2)n[nH]c1=S,12 µM,25.3 µM,52.5 µM
CSc1nnc(-c2cc3c([nH]c4ccccc43)c(-c3ccccc3)n2)n1N,> 100 µM,,

# Tested on: UACC-62
# Experiment: Growth inhibition of human UACC-62 cells after 48 hrs by sulforhodamine B assay
# Format: functional
# Conditions: UACC-62, 48 h
# How it was run: as §1
SMILES,GI50,TGI,"LC50 (concentration killing 50% of cells, NCI protocol)"
CN(C)c1ccc(-c2nc(-c3n[nH]c(=S)n3N)cc3c2[nH]c2ccccc23)cc1,50.4 µM,> 100 µM,
Oc1ccc(-c2nc(-c3n[nH]c(=S)[nH]3)cc3c2[nH]c2ccccc23)cc1,10.6 µM,> 100 µM,
CN(C)c1ccc(-c2nc(-c3n[nH]c(=S)[nH]3)cc3c2[nH]c2ccccc23)cc1,1.74 µM,> 100 µM,
Nn1c(-c2cc3c([nH]c4ccccc43)c(-c3ccc(O)cc3)n2)n[nH]c1=S,22.5 µM,> 100 µM,
Nn1c(-c2cc3c([nH]c4ccccc43)c(-c3ccccc3Cl)n2)n[nH]c1=S,20.2 µM,86.1 µM,> 100 µM
CSc1nnc(-c2cc3c([nH]c4ccccc43)c(-c3ccccc3Cl)n2)n1N,18.6 µM,59 µM,> 100 µM
Nn1c(-c2cc3c([nH]c4ccccc43)c(-c3ccccc3)n2)n[nH]c1=S,24.3 µM,> 100 µM,
CSc1nnc(-c2cc3c([nH]c4ccccc43)c(-c3ccccc3)n2)n1N,> 100 µM,,

# Tested on: HT-29
# Experiment: Growth inhibition of human HT-29 cells after 48 hrs by sulforhodamine B assay
# Format: functional
# Conditions: HT-29, 48 h
# How it was run: as §1
SMILES,GI50,TGI
CN(C)c1ccc(-c2nc(-c3n[nH]c(=S)n3N)cc3c2[nH]c2ccccc23)cc1,> 100 µM,> 100 µM
Oc1ccc(-c2nc(-c3n[nH]c(=S)[nH]3)cc3c2[nH]c2ccccc23)cc1,46.2 µM,> 100 µM
CN(C)c1ccc(-c2nc(-c3n[nH]c(=S)[nH]3)cc3c2[nH]c2ccccc23)cc1,8.63 µM,51.5 µM
Nn1c(-c2cc3c([nH]c4ccccc43)c(-c3ccc(O)cc3)n2)n[nH]c1=S,34 µM,> 100 µM
Nn1c(-c2cc3c([nH]c4ccccc43)c(-c3ccccc3Cl)n2)n[nH]c1=S,33 µM,> 100 µM
CSc1nnc(-c2cc3c([nH]c4ccccc43)c(-c3ccccc3Cl)n2)n1N,20.4 µM,> 100 µM
Nn1c(-c2cc3c([nH]c4ccccc43)c(-c3ccccc3)n2)n[nH]c1=S,15 µM,86.9 µM
CSc1nnc(-c2cc3c([nH]c4ccccc43)c(-c3ccccc3)n2)n1N,> 100 µM,

# Tested on: K562
# Experiment: Growth inhibition of human K-562 cells after 48 hrs by sulforhodamine B assay
# Format: functional
# Conditions: K562, 48 h
# How it was run: as §1
SMILES,GI50,TGI
CN(C)c1ccc(-c2nc(-c3n[nH]c(=S)n3N)cc3c2[nH]c2ccccc23)cc1,> 100 µM,> 100 µM
Oc1ccc(-c2nc(-c3n[nH]c(=S)[nH]3)cc3c2[nH]c2ccccc23)cc1,> 100 µM,> 100 µM
CN(C)c1ccc(-c2nc(-c3n[nH]c(=S)[nH]3)cc3c2[nH]c2ccccc23)cc1,11.1 µM,> 100 µM
Nn1c(-c2cc3c([nH]c4ccccc43)c(-c3ccc(O)cc3)n2)n[nH]c1=S,29.9 µM,> 100 µM
Nn1c(-c2cc3c([nH]c4ccccc43)c(-c3ccccc3Cl)n2)n[nH]c1=S,62.4 µM,> 100 µM
CSc1nnc(-c2cc3c([nH]c4ccccc43)c(-c3ccccc3Cl)n2)n1N,1.92 µM,> 100 µM
Nn1c(-c2cc3c([nH]c4ccccc43)c(-c3ccccc3)n2)n[nH]c1=S,9.93 µM,> 100 µM
CSc1nnc(-c2cc3c([nH]c4ccccc43)c(-c3ccccc3)n2)n1N,2.04 µM,

# Tested on: not listed separately
# Experiment: Growth inhibition of human NCI-460 cells after 48 hrs by sulforhodamine B assay
# Format: functional
# Conditions: NCI-460, 48 h
# How it was run: as §1
SMILES,GI50,LC50 (concentration for 50% net cell kill),TGI
CN(C)c1ccc(-c2nc(-c3n[nH]c(=S)n3N)cc3c2[nH]c2ccccc23)cc1,0.2 µM,> 100 µM,71.8 µM
Oc1ccc(-c2nc(-c3n[nH]c(=S)[nH]3)cc3c2[nH]c2ccccc23)cc1,6.69 µM,,> 100 µM
CN(C)c1ccc(-c2nc(-c3n[nH]c(=S)[nH]3)cc3c2[nH]c2ccccc23)cc1,0.06 µM,> 100 µM,8.96 µM
Nn1c(-c2cc3c([nH]c4ccccc43)c(-c3ccc(O)cc3)n2)n[nH]c1=S,0.15 µM,,12.2 µM
Nn1c(-c2cc3c([nH]c4ccccc43)c(-c3ccccc3Cl)n2)n[nH]c1=S,15.4 µM,> 100 µM,38 µM
CSc1nnc(-c2cc3c([nH]c4ccccc43)c(-c3ccccc3Cl)n2)n1N,13.9 µM,> 100 µM,41.8 µM
Nn1c(-c2cc3c([nH]c4ccccc43)c(-c3ccccc3)n2)n[nH]c1=S,1.59 µM,> 100 µM,54.7 µM
CSc1nnc(-c2cc3c([nH]c4ccccc43)c(-c3ccccc3)n2)n1N,> 100 µM,,
